According to ChEMBL document CHEMBL1142975 (J Med Chem, 2007):
Activity calls are given as the source filed them. The rule behind the calls is not given here.

Columns and labels:
[1] = Cytotoxicity against vaccinia virus IHD-J infected BSC40 cells; format: cell-based, Macaca mulatta; details: rhesus monkey, BSC-40 cells infected with vaccinia virus IHD-J
Vaccinia virus [2] = test: Antiviral activity against vaccinia virus IHD-J in BSC40 cells by CPE assay; format: functional, organism-based; details: Orthopoxvirus vaccinia, BSC-40
Mus musculus = test: Toxicity in mouse at 2000 mg/kg after 28 days; format: organism-based; design: dose 2000 mg/kg; details: in vivo, 672 h
In short: (§1)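 Animals received 28-day repeat dosing, and the no observable adverse effect level (NOAEL) was determined.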

Variola virus [3] = test: Antiviral activity against variola virus BSH virus by CPE assay; format: functional, organism-based
Camelpox virus = test: Antiviral activity against camelpox virus by CPE assay; format: functional, organism-based
Monkeypox virus = test: Antiviral activity against monkeypox virus by CPE assay; format: functional, organism-based
Variola virus [4] = test: Antiviral activity against variola virus BUT virus by CPE assay; format: functional, organism-based
[5] = Metabolic stability in mouse Liver S9 fraction; format: ADME, subcellular
In short: (§2)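 Compound was incubated with liver S-9 extracts from each species, with NADPH added. Loss of parent compound was followed by LC/MS and reported as half-life in minutes.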

[6] = Tmax in rat at 2 mg/kg, po; format: ADME, organism-based; design: dose 2 mg/kg, route oral; details: in vivo
In short: (§3)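 Rats were dosed orally in 0.75% Methocell/1% Tween vehicle, and a separate intravenous arm was run to derive bioavailability. Plasma concentration–time data gave Tmax, Cmax, AUC, t1/2, clearance, Vss and %F.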

[7] = Metabolic stability in human Liver S9 fraction; format: ADME, subcellular; in short: as §2
[8] = Metabolic stability in monkey Liver S9 fraction; format: ADME, subcellular, Macaca mulatta; details: rhesus monkey; in short: as §2
[9] = tested on: Bovine viral diarrhea virus 1; test: Antiviral activity against BVDV NADL by plaque reduction assay; format: functional, organism-based; details: Bovine viral diarrhea virus isolates and strains
[10] = Clearance in rat at 2 mg/kg, po; format: ADME, organism-based; design: dose 2 mg/kg, route oral; details: in vivo; in short: as §3
Human betaherpesvirus 5 = test: Antiviral activity against human cytomegalovirus AD169 by plaque reduction assay; format: functional, organism-based; details: Human betaherpesvirus 5, AD169
[11] = Metabolic stability in dog Liver S9 fraction; format: ADME, subcellular, Canis lupus familiaris; in short: as §2
Vaccinia virus [12] = test: Antiviral activity assessed as inhibition of extracellular virus formation in vaccinia virus IHD-J infected BSC40 cells at 5 uM after 24 hrs; format: functional, organism-based; details: Orthopoxvirus vaccinia, BSC-40
[13] = tested on: Respiratory syncytial virus; test: Antiviral activity against RSV A by plaque reduction assay; format: functional, organism-based; details: human respiratory syncytial virus
Rotavirus = test: Antiviral activity against rotavirus by plaque reduction assay; format: functional, organism-based
[14] = Half life in rat at 2 mg/kg, po; format: ADME, organism-based; design: dose 2 mg/kg, route oral; details: in vivo; in short: as §3
[15] = Cmax in rat at 2 mg/kg, po; format: ADME, organism-based; design: dose 2 mg/kg, route oral; details: in vivo; in short: as §3
Human alphaherpesvirus 1 = test: Antiviral activity against HSV1 KOS by plaque reduction assay; format: functional, organism-based; details: Human alphaherpesvirus 1, KOS
[16] = Metabolic stability in rat Liver S9 fraction; format: ADME, subcellular; in short: as §2
[17] = AUC in rat at 2 mg/kg, po; format: ADME, organism-based; design: dose 2 mg/kg, route oral; details: plasma; in short: as §3
Cynomolgus monkey = test: Toxicity in cynomolgus monkey at 600 mg/kg after 28 days; format: organism-based, Macaca fascicularis; design: dose 600 mg/kg; details: in vivo, 672 h; in short: as §1
[18] = Oral bioavailability in rat at 2 mg/kg, po; format: ADME, organism-based; details: in vivo; in short: as §3
Rattus norvegicus = test: Volume of distribution at steady state in rat at 2 mg/kg, po; format: ADME, organism-based; design: dose 2 mg/kg, route oral; details: in vivo; in short: as §3
Cowpox virus = test: Antiviral activity against cowpox virus by CPE assay; format: functional, organism-based

Compound	CC50 [1]	EC50 (Vaccinia virus [2])	EC50 (Variola virus [3])	EC50 (Camelpox virus)	EC50 (Monkeypox virus)	EC50 (Variola virus [4])	further results
COc1ccc(C(=O)NN2C(=O)[C@@H]3C4C=CC(C5CC54)[C@@H]3C2=O)cc1 (stereo partly specified)	> 100000 nM	2200 nM					
O=C(NN1C(=O)[C@@H]2C3C=CC(C4CC43)[C@@H]2C1=O)c1cccnc1 (stereo partly specified)	> 100000 nM	740 nM					
O=C(NN1C(=O)[C@@H]2C3C=CC(C4CC43)[C@@H]2C1=O)c1ccc(C(F)(F)F)cc1 (stereo partly specified)	> 100000 nM	40 nM	50 nM	10 nM	10 nM	20 nM	Activity (Mus musculus): Non-toxic; half-life [5]: > 3.33 h; Tmax [6]: 2.2 h; half-life [7]: > 3.33 h; half-life [8]: > 3.33 h; EC50 [9]: > 40000 nM; CL/F [10]: 8.67 mL/min/kg; EC50 (Human betaherpesvirus 5): > 40000 nM; half-life [11]: > 3.33 h; Activity (Vaccinia virus [12]): Active; EC50 [13]: > 40000 nM; EC50 (Rotavirus): > 40000 nM; half-life [14]: 4.2 h; Cmax [15]: 920 ng/mL; EC50 (Human alphaherpesvirus 1): > 40000 nM; half-life [16]: > 3.33 h; AUC [17]: 6100 ng·h/mL; Activity (Cynomolgus monkey): Non-toxic; bioavailability [18]: 31%; Vss (Rattus norvegicus): 0.6 L/kg
O=C(NN1C(=O)[C@@H]2C3C=CC(C4CC43)[C@@H]2C1=O)c1ccc(Cl)cc1 (stereo partly specified)	> 100000 nM	20 nM					EC50 (Cowpox virus): 770 nM
O=C(NN1C(=O)[C@@H]2C3C=CC(C4CC43)[C@@H]2C1=O)c1ccncc1 (stereo partly specified)	> 100000 nM	500 nM	400 nM	110 nM	150 nM	220 nM	
Cc1cc(C(=O)NN2C(=O)[C@@H]3C4C=CC(C5CC54)[C@@H]3C2=O)[nH]n1 (stereo partly specified)	> 100000 nM	7100 nM					
CN(C)c1ccc(C(=O)NN2C(=O)[C@@H]3C4C=CC(C5CC54)[C@@H]3C2=O)cc1 (stereo partly specified)	> 100000 nM	2000 nM					
O=C(NN1C(=O)[C@@H]2C3C=CC(C4CC43)[C@@H]2C1=O)c1ccc(Br)cc1 (stereo partly specified)	> 100000 nM	20 nM	50 nM	10 nM	10 nM	20 nM	half-life [5]: > 3.33 h; half-life [7]: 0.95 h; half-life [8]: > 3.33 h; half-life [11]: > 3.33 h; half-life [16]: > 3.33 h
O=C(NN1C(=O)[C@@H]2C3C=CC(C4CC43)[C@@H]2C1=O)c1ccccc1Cl (stereo partly specified)	> 100000 nM	3000 nM					EC50 (Cowpox virus): > 20000 nM
Nc1ccc(C(=O)NN2C(=O)[C@@H]3C4C=CC(C5CC54)[C@@H]3C2=O)cc1 (stereo partly specified)	> 92000 nM	7700 nM					
Cn1cccc1C(=O)NN1C(=O)[C@@H]2C3C=CC(C4CC43)[C@@H]2C1=O (stereo partly specified)	> 100000 nM	15800 nM					
O=C(NN1C(=O)[C@@H]2C3C=CC(C4CC43)[C@@H]2C1=O)c1cccc(Cl)c1 (stereo partly specified)	> 100000 nM	40 nM					EC50 (Cowpox virus): 600 nM
O=C(NN1C(=O)[C@@H]2C3C=CC(C4CC43)[C@@H]2C1=O)c1ccc([N+](=O)[O-])cc1 (stereo partly specified)	> 86000 nM	20 nM					
O=C(NN1C(=O)[C@@H]2C3C=CC(C4CC43)[C@@H]2C1=O)c1ccccc1Br (stereo partly specified)	> 100000 nM	2300 nM	3300 nM	3800 nM	3600 nM	1400 nM	
O=C(NN1C(=O)[C@@H]2C3C=CC(C4CC43)[C@@H]2C1=O)c1ccccn1 (stereo partly specified)	> 100000 nM	> 20000 nM	> 20000 nM	4200 nM	> 16000 nM	10000 nM	
O=C(NN1C(=O)[C@@H]2C3CCC(C4CC43)[C@@H]2C1=O)c1ccc(C(F)(F)F)cc1 (stereo partly specified)	> 100000 nM	20 nM	200 nM	30 nM	80 nM	10 nM	
O=C(NN1C(=O)[C@@H]2C3C=CC(C4CC43)[C@@H]2C1=O)c1cccc(Br)c1 (stereo partly specified)	> 100000 nM	50 nM					
